Assay results as given in ChEMBL document CHEMBL3632582, “Aspertetranones A-D, Putative Meroterpenoids from the Marine Algal-Associated Fungus Aspergillus sp. ZL0-1b14” (J Nat Prod, 2015).
Activity calls are given as the source filed them. The calls are words filed in the database; no cut-off is given here.

Key:
RAW264.7 [1] = experiment: Antiinflammatory activity in mouse RAW264.7 cells assessed as inhibition of LPS-induced nitric oxide production at 33.3 uM preincubated 2 hrs before LPS stimulation measured after 22 hrs; assay type: functional
RAW264.7 [2] = experiment: Antiinflammatory activity in mouse RAW264.7 cells assessed as inhibition of LPS-induced TNFalpha production at 33.3 uM preincubated 2 hrs before LPS stimulation measured after 22 hrs by ELISA; assay type: functional
RAW264.7 [3] = experiment: Antiinflammatory activity in mouse RAW264.7 cells assessed as inhibition of LPS-induced IL-1beta production preincubated 2 hrs before LPS stimulation measured after 22 hrs by ELISA; assay type: functional, cell-based
Summary of the method: (§1)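 RAW 264.7 macrophages were pretreated for 2 h with compound across 0–80 μM, with hydrocortisone (20 μM) as control. LPS was then added for a further 22 h. IL-6 or IL-1β in the culture medium was quantified by ELISA.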

RAW264.7 [4] = experiment: Cytotoxicity against mouse RAW264.7 cells assessed as cell viability at 10 to 100 uM after 24 hrs by MTS assay; assay type: cell-based; details: raw264.7, 24 h
Summary of the method: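 RAW264.7 cells were seeded at 2 × 10^6 cells per well and grown to 80% confluency. They were then exposed to compound over a 10–100 μM gradient for 24 h, and viability was read colorimetrically by MTS.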

RAW264.7 [5] = experiment: Antiinflammatory activity in mouse RAW264.7 cells assessed as inhibition of LPS-induced IL-6 production preincubated 2 hrs before LPS stimulation measured after 22 hrs by ELISA; assay type: functional, cell-based; summary of the method: as §1
RAW264.7 [6] = experiment: Antiinflammatory activity in mouse RAW264.7 cells assessed as inhibition of LPS-induced IL-1beta production at 40 uM preincubated 2 hrs before LPS stimulation measured after 22 hrs by ELISA; assay type: functional; summary of the method: as §1
RAW264.7 [7] = experiment: Antiinflammatory activity in mouse RAW264.7 cells assessed as inhibition of LPS-induced IL-6 production at 40 uM preincubated 2 hrs before LPS stimulation measured after 22 hrs by ELISA; assay type: functional; summary of the method: as §1

SMILES	inhibition at 33.3 µM (RAW264.7 [1]) [%]	inhibition at 33.3 µM (RAW264.7 [2]) [%]	inhibition (RAW264.7 [3])	Activity (RAW264.7 [4])	inhibition (RAW264.7 [5])	inhibition at 40 µM (RAW264.7 [6]) [%]	inhibition at 40 µM (RAW264.7 [7]) [%]
Cc1cc2c(c(=O)o1)C(=O)[C@@H]1[C@@H](C)[C@]3(O)CC(=O)C(C)(C)C(=O)[C@@]3(O)[C@@H](O)[C@@]1(C)O2	< 35	< 35	inactive	Non-toxic	inactive		
Cc1oc(=O)c2c(c1C)O[C@@]1(C)[C@@H]([C@@H](C)[C@]3(O)CC(=O)C(C)(C)C(=O)[C@@]3(O)[C@H]1O)[C@H]2O	< 35	< 35	Dose-dependent effect	Non-toxic	Dose-dependent effect	47	69
Cc1oc(=O)c2c(c1C)O[C@@]1(C)[C@H](C2=O)[C@@H](C)[C@]2(O)CC(=O)C(C)(C)C(=O)[C@@]2(O)[C@H]1O	< 35	< 35	Dose-dependent effect	Non-toxic	Dose-dependent effect	42	43
Cc1oc(=O)c2c(c1C)O[C@@]1(C)[C@H](C2)[C@@H](C)[C@]2(O)CC(=O)C(C)(C)C(=O)[C@@]2(O)[C@H]1O	< 35	< 35	inactive	Non-toxic	inactive		
